Reference: ChEMBL document CHEMBL1275484, “Rifampin and rifaximin resistance in clinical isolates of Clostridium difficile” (Antimicrob Agents Chemother, 2008)
≈ marks a conversion by molar mass, not a printed value.

Columns and labels:
Format in all cases: functional
[1] = tested on: Clostridioides difficile; assay: Antimicrobial activity against Clostridium difficile isolate 28 by Etest
Summary of the method: (§1)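 Rifampin MIC by Etest strip on brucella blood agar, run per the strip maker's instructions. Isolates were HindIII REA-typed clinical C. difficile.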

[2] = tested on: Clostridioides difficile; assay: Antimicrobial activity against Clostridium difficile isolate 1 by Etest; summary of the method: as §1
[3] = tested on: Clostridioides difficile; assay: Antimicrobial activity against Clostridium difficile isolate 78 by Etest
Summary of the method: (§2)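 Rifampin MIC by Etest on brucella blood agar, run per the strip manufacturer's instructions, against clinical isolates typed by HindIII REA.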

[4] = tested on: Clostridioides difficile; assay: Antimicrobial activity against Clostridium difficile isolate 56 by agar dilution method
Summary of the method: (§3)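 CLSI reference agar dilution method for anaerobes, with endpoints read per guideline M11-A7. Rifaximin was dissolved in methanol, diluted in 0.1 M phosphate buffer (pH 7.4) with 0.45% SDS, and tested at 0.0009–256 μg/ml. Rifampin was dissolved in methanol, diluted in water, and tested at 0.00001–256 μg/ml. C. difficile ATCC […] served as control. Isolates were typed by HindIII REA.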

[5] = tested on: Clostridioides difficile; assay: Antimicrobial activity against rifaximin-resistant Clostridium difficile isolate 64 expressing RpoB H502R mutant by Etest
Summary of the method: (§4)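 Rifampin Etest on clinical C. difficile isolates typed by HindIII REA, run per the strip manufacturer's instructions on brucella blood agar, with the MIC read from the strip.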

[6] = tested on: Clostridioides difficile; assay: Antimicrobial activity against Clostridium difficile isolate 14 by Etest; summary of the method: as §1
[7] = tested on: Clostridioides difficile; assay: Antimicrobial activity against Clostridium difficile isolate 62 by Etest
Summary of the method: (§5)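 Rifampin Etest strips were run on brucella blood agar following the manufacturer's instructions to give an MIC. Clinical isolates were typed by HindIII REA.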

[8] = tested on: Clostridioides difficile; assay: Antimicrobial activity against Clostridium difficile isolate 46 by Etest; summary of the method: as §5
[9] = tested on: Clostridioides difficile; assay: Antimicrobial activity against Clostridium difficile isolate 41 by Etest; summary of the method: as §5
[10] = tested on: Clostridioides difficile; assay: Antimicrobial activity against Clostridium difficile isolate 39 by Etest; summary of the method: as §5
[11] = tested on: Clostridioides difficile; assay: Antimicrobial activity against Clostridium difficile isolate 60 by agar dilution method; summary of the method: as §3
[12] = tested on: Clostridioides difficile; assay: Antimicrobial activity against rifaximin-resistant Clostridium difficile isolate 50 expressing RpoB R505K mutant by Etest; summary of the method: as §4
[13] = tested on: Clostridioides difficile; assay: Antimicrobial activity against Clostridium difficile isolate 73 by Etest; summary of the method: as §2
[14] = tested on: Clostridioides difficile; assay: Antimicrobial activity against Clostridium difficile isolate 80 by Etest; summary of the method: as §2
[15] = tested on: Clostridioides difficile; assay: Antimicrobial activity against Clostridium difficile isolate 3 by Etest; summary of the method: as §1
[16] = tested on: Clostridioides difficile; assay: Antimicrobial activity against Clostridium difficile isolate 55 by Etest; summary of the method: as §5
[17] = tested on: Clostridioides difficile; assay: Antimicrobial activity against Clostridium difficile isolate 74 by agar dilution method
Summary of the method: (§6)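 CLSI reference agar dilution for anaerobes, with endpoints read per guideline M11-A7. Rifaximin was dissolved in methanol, diluted in 0.1 M phosphate buffer pH 7.4 with 0.45% SDS, and tested at 0.0009–256 μg/ml. Rifampin was dissolved in methanol, diluted in water, and tested at 0.00001–256 μg/ml. Control strain: C. difficile ATCC […]. Isolates were typed by HindIII REA.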

[18] = tested on: Clostridioides difficile; assay: Antimicrobial activity against Clostridium difficile isolate 78 by agar dilution method; summary of the method: as §6
[19] = tested on: Clostridioides difficile; assay: Antimicrobial activity against Clostridium difficile isolate 53 by agar dilution method; summary of the method: as §3
[20] = tested on: Clostridioides difficile; assay: Antimicrobial activity against Clostridium difficile isolate 19 by Etest; summary of the method: as §1
[21] = tested on: Clostridioides difficile; assay: Antimicrobial activity against rifaximin-resistant Clostridium difficile isolate 22 expressing RpoB H502N and R505K mutants by Etest; summary of the method: as §4
[22] = tested on: Clostridioides difficile; assay: Antimicrobial activity against Clostridium difficile isolate 32 by Etest; summary of the method: as §1
[23] = tested on: Clostridioides difficile; assay: Antimicrobial activity against rifaximin-resistant Clostridium difficile isolate 24 expressing RpoB H502N and R505K mutants by agar dilution method
Summary of the method: (§7)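 MICs were found by the CLSI reference agar dilution method for anaerobes, with endpoints read per M11-A7 and C. difficile […] as control. Rifaximin was dissolved in methanol, diluted in 0.1 M phosphate buffer pH 7.4 with 0.45% SDS, and tested at 0.0009–256 μg/ml. Rifampin was dissolved in methanol, diluted in water, and tested at 0.00001–256 μg/ml.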

[24] = tested on: Clostridioides difficile; assay: Antimicrobial activity against Clostridium difficile isolate 6 by agar dilution method; summary of the method: as §3
[25] = tested on: Clostridioides difficile; assay: Antimicrobial activity against Clostridium difficile isolate 70 by Etest; summary of the method: as §2
[26] = tested on: Clostridioides difficile; assay: Antimicrobial activity against Clostridium difficile isolate 37 by agar dilution method
Summary of the method: (§8)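 MIC by CLSI reference agar dilution for anaerobes, with endpoints read per M11-A7 and C. difficile […] as control. Rifaximin was dissolved in methanol, diluted in 0.1 M phosphate buffer pH 7.4 plus 0.45% SDS, and tested at 0.0009–256 μg/ml. Rifampin was dissolved in methanol, diluted in water, and tested at 0.00001–256 μg/ml.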

[27] = tested on: Clostridioides difficile; assay: Antimicrobial activity against Clostridium difficile isolate 72 by agar dilution method; summary of the method: as §6
[28] = tested on: Clostridioides difficile; assay: Antimicrobial activity against Clostridium difficile isolate 61 by Etest; summary of the method: as §5
[29] = tested on: Clostridioides difficile; assay: Antimicrobial activity against rifaximin-resistant Clostridium difficile isolate 66 expressing RpoB D492N and R505K mutants by Etest; summary of the method: as §4
[30] = tested on: Clostridioides difficile; assay: Antimicrobial activity against rifaximin-resistant Clostridium difficile isolate 21 expressing RpoB H502N and R505K mutants by Etest; summary of the method: as §4
[31] = tested on: Clostridioides difficile; assay: Antimicrobial activity against Clostridium difficile isolate 16 by Etest; summary of the method: as §1
[32] = tested on: Clostridioides difficile; assay: Antimicrobial activity against Clostridium difficile isolate 27 by agar dilution method; summary of the method: as §8
[33] = tested on: Clostridioides difficile; assay: Antimicrobial activity against Clostridium difficile isolate 55 by agar dilution method; summary of the method: as §3
[34] = tested on: Clostridioides difficile; assay: Antimicrobial activity against Clostridium difficile isolate 49 by agar dilution method; summary of the method: as §3
[35] = tested on: Clostridioides difficile; assay: Antimicrobial activity against Clostridium difficile isolate 12 expressing RpoB H502N and R505K mutants by Etest; summary of the method: as §4
[36] = tested on: Clostridioides difficile; assay: Antimicrobial activity against Clostridium difficile isolate 54 by agar dilution method; summary of the method: as §3
[37] = tested on: Clostridioides difficile; assay: Antimicrobial activity against Clostridium difficile isolate 47 by agar dilution method; summary of the method: as §3
[38] = tested on: Clostridioides difficile; assay: Antimicrobial activity against rifaximin-resistant Clostridium difficile isolate 67 expressing RpoB H502N and R505K mutants by agar dilution method; summary of the method: as §7
[39] = tested on: Clostridioides difficile; assay: Antimicrobial activity against Clostridium difficile isolate 63 by Etest; summary of the method: as §2
[40] = tested on: Clostridioides difficile; assay: Antimicrobial activity against rifaximin-resistant Clostridium difficile isolate 4 expressing RpoB S488T and R505K mutants by agar dilution method; summary of the method: as §7
[41] = tested on: Clostridioides difficile; assay: Antimicrobial activity against Clostridium difficile isolate 31 by Etest; summary of the method: as §1
[42] = tested on: Clostridioides difficile; assay: Antimicrobial activity against Clostridium difficile isolate 36 by Etest; summary of the method: as §1
[43] = tested on: Clostridioides difficile; assay: Antimicrobial activity against Clostridium difficile isolate 41 by agar dilution method; summary of the method: as §3
[44] = tested on: Clostridioides difficile; assay: Antimicrobial activity against Clostridium difficile isolate 48 by agar dilution method; summary of the method: as §3
[45] = tested on: Clostridioides difficile; assay: Antimicrobial activity against rifaximin-resistant Clostridium difficile isolate 65 expressing RpoB H502N and R505K mutants by agar dilution method; summary of the method: as §7
[46] = tested on: Clostridioides difficile; assay: Antimicrobial activity against Clostridium difficile isolate 42 by agar dilution method; summary of the method: as §3
[47] = tested on: Clostridioides difficile; assay: Antimicrobial activity against Clostridium difficile isolate 8 by agar dilution method; summary of the method: as §6
[48] = tested on: Clostridioides difficile; assay: Antimicrobial activity against Clostridium difficile isolate 76 by Etest; summary of the method: as §2
[49] = tested on: Clostridioides difficile; assay: Antimicrobial activity against Clostridium difficile isolate 59 by Etest; summary of the method: as §5

## CO[C@H]1/C=C/O[C@@]2(C)Oc3c(C)c(O)c4c(O)c(c(/C=N/N5CCN(C)CC5)c(O)c4c3C2=O)NC(=O)/C(C)=C\C=C\[C@H](C)[C@H](O)[C@@H](C)[C@@H](O)[C@@H](C)[C@H](OC(C)=O)[C@@H]1C [RIFAMPIN]
[1]
  MIC: < 2 ng/mL
[2]
  MIC: < 2 ng/mL
[3]
  MIC: < 2 ng/mL
[4]
  MIC: 0.9 ng/mL (≈ 1.09 nM)
[5]
  MIC: > 32000 ng/mL
[6]
  MIC: < 2 ng/mL
[7]
  MIC: < 2 ng/mL
[8]
  MIC: < 2 ng/mL
[9]
  MIC: < 2 ng/mL
[10]
  MIC: < 2 ng/mL
[11]
  MIC: 0.9 ng/mL (≈ 1.09 nM)
[12]
  MIC: > 32000 ng/mL
[13]
  MIC: < 2 ng/mL
[14]
  MIC: < 2 ng/mL
[15]
  MIC: 4 ng/mL (≈ 4.86 nM)
[16]
  MIC: < 2 ng/mL
[17]
  MIC: 0.06 ng/mL (≈ 0.0729 nM)
[18]
  MIC: 0.06 ng/mL (≈ 0.0729 nM)
[19]
  MIC: 1.9 ng/mL (≈ 2.31 nM)
[20]
  MIC: < 2 ng/mL
[21]
  MIC: > 32000 ng/mL
[22]
  MIC: < 2 ng/mL
[23]
  MIC: > 256000 ng/mL
[24]
  MIC: 0.06 ng/mL (≈ 0.0729 nM)
[25]
  MIC: < 2 ng/mL
[26]
  MIC: 0.4 ng/mL (≈ 0.486 nM)
[27]
  MIC: 0.06 ng/mL (≈ 0.0729 nM)
[28]
  MIC: < 2 ng/mL
[29]
  MIC: > 32000 ng/mL
[30]
  MIC: > 32000 ng/mL
[31]
  MIC: < 2 ng/mL
[32]
  MIC: 0.4 ng/mL (≈ 0.486 nM)
[33]
  MIC: 0.9 ng/mL (≈ 1.09 nM)
[34]
  MIC: 0.9 ng/mL (≈ 1.09 nM)
[35]
  MIC: > 32000 ng/mL
[36]
  MIC: 0.9 ng/mL (≈ 1.09 nM)
[37]
  MIC: 0.9 ng/mL (≈ 1.09 nM)
[38]
  MIC: > 256000 ng/mL
[39]
  MIC: < 2 ng/mL
[40]
  MIC: > 256000 ng/mL
[41]
  MIC: < 2 ng/mL
[42]
  MIC: < 2 ng/mL
[43]
  MIC: 0.9 ng/mL (≈ 1.09 nM)
[44]
  MIC: 0.9 ng/mL (≈ 1.09 nM)
[45]
  MIC: > 256000 ng/mL
[46]
  MIC: 0.9 ng/mL (≈ 1.09 nM)
[47]
  MIC: 0.06 ng/mL (≈ 0.0729 nM)
[48]
  MIC: < 2 ng/mL
[49]
  MIC: < 2 ng/mL
